In ChEMBL document CHEMBL4627282, “Synthesis of guggulsterone derivatives as potential anti-austerity agents against PANC-1 human pancreatic cancer cells” (Bioorg Med Chem Lett, 2020):
Active and inactive are the calls of the source. The calls are words filed in the database; no cut-off is given here.

Assays:
PANC-1 [1] = assay: Inhibition of colony formation in human PANC1 cells incubated for 10 days in DMEM by crystal violet staining based assay
PANC-1 [2] = assay: Inhibition of colony formation in human PANC1 cells at 50 uM incubated for 10 days in nutrient deprived medium by crystal violet staining based assay; format: functional, cell-based
PANC-1 [3] = assay: Induction of cell death in human PANC1 cells assessed as rounded cell morphology at 5 uM incubated for 24 hrs in nutrient deprived medium by ethidium bromide and acridine orange dye based phase contrast microscopy; format: functional
In short: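 PANC-1 cells treated in NDM for 24 h, then double-stained with ethidium bromide and acridine orange. They were imaged in fluorescence (green for live, red for dead or dying) and phase-contrast modes on a digital microscope, and morphology was judged against untreated controls.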

PANC-1 [4] = assay: Cytotoxicity against human PANC1 cells incubated in normal DMEM medium; format: cell-based
In short: (§1)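 PANC-1 cells were exposed to a concentration series in nutrient-deprived medium (NDM; no glucose, amino acids or serum) and, in parallel, in complete DMEM. Survival was plotted against log concentration, and PC50, the concentration preferentially cytotoxic under starvation, was read from the curve.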

PANC-1 [5] = assay: Anti-austerity activity against human PANC1 cells assessed as cell killing incubated in nutrient deprived medium; format: functional
In short: as §1

PANC-1 [6] = assay: Induction of cell death in human PANC1 cells assessed as swelling of cells at 5 uM incubated in nutrient deprived medium measured every 10 mins for 12 hrs by live cell imaging analysis; format: functional, cell-based
PANC-1 [7] = assay: Induction of cell death in human PANC1 cells assessed as leakage of cytoplasmic content at 5 uM incubated in nutrient deprived medium measured every 10 mins for 12 hrs by live cell imaging analysis; format: functional, cell-based
PANC-1 [8] = assay: Inhibition of cell migration in human PANC1 cells at 5 uM incubated in nutrient deprived medium measured every 10 mins for 24 hrs by live cell imaging analysis; format: functional, cell-based
PANC-1 [9] = assay: Selectivity index, ratio of IC50 for human PANC1 cells incubated in normal DMEM medium to PC50 for human PANC1 cells incubated in nutrient-deprived medium
PANC-1 [10] = assay: Induction of cell death in human PANC1 cells assessed as cell shrinkage at 5 uM incubated in nutrient deprived medium measured every 10 mins for 12 hrs by live cell imaging analysis; format: functional, cell-based
PANC-1 [11] = assay: Inhibition of cell migration in human PANC1 cells at 3 uM incubated in nutrient deprived medium measured every 10 mins for 24 hrs by live cell imaging analysis; format: functional, cell-based
In short: (§2)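 Cells were treated in NDM in a stage-top incubator at 37 °C under 5% CO2. Phase-contrast images were captured every 10 min for 24 h on a digital imaging system with a 10× objective. Cell mobility, shrinkage, swelling and leakage of cytoplasm were scored from the time-lapse record.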

PANC-1 [12] = assay: Induction of cell death in human PANC1 cells assessed as rounded cell morphology at 3 uM incubated for 24 hrs in nutrient deprived medium by ethidium bromide and acridine orange dye based phase contrast microscopy; format: functional
In short: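 PANC-1 cells were held in NDM for 24 h with compound, alongside untreated controls, then double-stained with acridine orange and ethidium bromide. Imaging was in fluorescence (green AO marks live cells, red EB marks dead or dying cells) and in phase-contrast mode to assess morphology.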

PANC-1 [13] = assay: Induction of cell death in human PANC1 cells assessed as cell shrinkage at 3 uM incubated in nutrient deprived medium measured every 10 mins […] by live cell imaging analysis; format: functional, cell-based
In short: as §2

PANC-1 [14] = assay: Induction of cell death in human PANC1 cells assessed as swelling of cells at 3 uM incubated in nutrient deprived medium measured every 10 mins for […] by live cell imaging analysis; format: functional, cell-based
In short: as §2

PANC-1 [15] = assay: Induction of cell death in human PANC1 cells assessed as leakage of cytoplasmic content at 3 uM incubated in nutrient deprived medium measured every 10 mins for […] by live cell imaging analysis; format: functional, cell-based
In short: as §2

PANC-1 [16] = assay: Inhibition of colony formation in human PANC1 cells at 1.25 uM incubated for 10 days in DMEM by crystal violet staining based assay; conditions: PANC-1, 240 h

| SMILES | IC50 (PANC-1 [4]) | PC50 (PANC-1 [5]) | further results |
| --- | --- | --- | --- |
| CC=C1CC[C@H]2[C@@H]3CCC4=CC(=O)CC[C@]4(C)[C@H]3CC[C@]12C (mixture of isomers) | > 100 µM | – | inhibition (PANC-1 [1]): Dose-dependent effect; inhibition (PANC-1 [2]): Active; Activity (PANC-1 [3]): Active; Activity (PANC-1 [5]): Dose-dependent effect; Activity (PANC-1 [6]): Active; Activity (PANC-1 [7]): Active; inhibition (PANC-1 [8]): Active; Ratio (PANC-1 [9]): 34; Activity (PANC-1 [10]): Active |
| CC[C@H]1C(=O)C[C@H]2[C@@H]3CC[C@H]4CC(=O)CC[C@]4(C)[C@H]3CC[C@]12C | > 100 µM | 18 µM | – |
| CC/C=C1/C(=O)C[C@H]2[C@@H]3CCC4=CC(=O)CC[C@]4(C)[C@H]3CC[C@]12C | > 100 µM | 50 µM | – |
| C=C1C(=O)C[C@H]2[C@@H]3CCC4=CC(=O)CC[C@]4(C)[C@H]3CC[C@]12C | 11 µM | 1.6 µM | inhibition (PANC-1 [1]): Dose-dependent effect; inhibition (PANC-1 [11]): Active; Activity (PANC-1 [5]): Dose-dependent effect; Ratio (PANC-1 [9]): 6.5; Activity (PANC-1 [12]): Active; Activity (PANC-1 [13]): Active; Activity (PANC-1 [14]): Active; Activity (PANC-1 [15]): Active; inhibition at 1.25 µM (PANC-1 [16]): 100% |
| CCC/C=C1/C(=O)C[C@H]2[C@@H]3CCC4=CC(=O)CC[C@]4(C)[C@H]3CC[C@]12C | > 100 µM | 14 µM | – |
| CCC/C=C1\C(=O)C[C@H]2[C@@H]3CCC4=CC(=O)CC[C@]4(C)[C@H]3CC[C@]12C | > 100 µM | 18 µM | – |
| CC/C=C1\C(=O)C[C@H]2[C@@H]3CCC4=CC(=O)CC[C@]4(C)[C@H]3CC[C@]12C | > 100 µM | 17 µM | – |
| COc1cc(C[C@H]2C(=O)OC[C@@H]2Cc2ccc(OC)c(OC)c2)ccc1O [ARCTIGENIN] | – | 0.8 µM | – |
| C/C=C1/C(=O)C[C@H]2[C@@H]3CC[C@H]4CC(=O)CC[C@]4(C)[C@H]3CC[C@]12C | > 100 µM | >100 µM | – |
| C/C=C1/C(=O)C[C@H]2[C@@H]3CCC4=CC(=O)CC[C@]4(C)[C@H]3CC[C@]12C [E-GUGGULSTERONE] | > 100 µM | 42 µM | – |
| C/C=C1\C(=O)C[C@H]2[C@@H]3CCC4=CC(=O)CC[C@]4(C)[C@H]3CC[C@]12C [GUGGULSTERONE] | 42 µM | 37 µM | – |
| COCCC/C=C1/C(=O)C[C@H]2[C@@H]3CCC4=CC(=O)CC[C@]4(C)[C@H]3CC[C@]12C | > 100 µM | 52 µM | – |
